Experiment [1] addresses Bacterial leucyl aminopeptidase (Vibrio proteolyticus, UniProt Q01693). As to the kind of experiment: Inhibition of Aeromonas proteolytica aminopeptidase using L-leucine-p-nitroanilide as substrate after 30 mins by Dixon plot analysis. The method in brief:
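Commercial Aeromonas proteolytica aminopeptidase, 2 mUnits per assay in 0.05 M Tris-HCl pH 7.5, 30 °C, started by adding enzyme. L-leucine-p-nitroanilide was set at its Km (0.02 mM). Release of p-nitroanilide was read continuously at 405 nm over 30 min for initial velocities. Ki was taken from Dixon plots, with racemic compounds tested up to their solubility limit.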

Experiment [2] concerns the target T1, Cytosol aminopeptidase (Bos taurus, UniProt P00727).
T1 sequence (P00727 whole entry): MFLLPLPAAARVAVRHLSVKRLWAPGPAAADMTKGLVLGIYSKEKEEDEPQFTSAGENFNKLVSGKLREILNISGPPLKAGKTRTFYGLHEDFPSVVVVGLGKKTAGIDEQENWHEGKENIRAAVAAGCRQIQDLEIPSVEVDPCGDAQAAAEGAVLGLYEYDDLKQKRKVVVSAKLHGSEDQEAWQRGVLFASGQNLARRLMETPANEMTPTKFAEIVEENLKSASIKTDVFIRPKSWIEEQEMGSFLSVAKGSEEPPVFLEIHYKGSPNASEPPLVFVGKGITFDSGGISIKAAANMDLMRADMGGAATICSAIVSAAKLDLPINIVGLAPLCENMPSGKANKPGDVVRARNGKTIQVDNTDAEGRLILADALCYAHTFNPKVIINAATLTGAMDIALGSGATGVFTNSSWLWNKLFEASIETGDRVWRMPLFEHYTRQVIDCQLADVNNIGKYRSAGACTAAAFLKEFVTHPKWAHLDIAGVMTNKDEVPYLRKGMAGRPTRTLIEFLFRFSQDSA
As to the kind of experiment: Inhibition of bovine kidney cytosolic leucine aminopeptidase using L-leucine-p-nitroanilide as substrate after 30 mins by Dixon plot analysis. The method in brief: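 Cytosolic leucine aminopeptidase, purified by a published procedure, 20 Units per assay in 0.1 M Tris-HCl, 0.1 mM ZnCl2, 5 mM MnCl2, 1 M KCl, pH 8.0, at 30 °C. […] Ki came from Dixon plots of racemates.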

For experiment [3], the target named is T2, Aminopeptidase N (Sus scrofa, UniProt P15145).
T2 sequence (P15145 whole entry): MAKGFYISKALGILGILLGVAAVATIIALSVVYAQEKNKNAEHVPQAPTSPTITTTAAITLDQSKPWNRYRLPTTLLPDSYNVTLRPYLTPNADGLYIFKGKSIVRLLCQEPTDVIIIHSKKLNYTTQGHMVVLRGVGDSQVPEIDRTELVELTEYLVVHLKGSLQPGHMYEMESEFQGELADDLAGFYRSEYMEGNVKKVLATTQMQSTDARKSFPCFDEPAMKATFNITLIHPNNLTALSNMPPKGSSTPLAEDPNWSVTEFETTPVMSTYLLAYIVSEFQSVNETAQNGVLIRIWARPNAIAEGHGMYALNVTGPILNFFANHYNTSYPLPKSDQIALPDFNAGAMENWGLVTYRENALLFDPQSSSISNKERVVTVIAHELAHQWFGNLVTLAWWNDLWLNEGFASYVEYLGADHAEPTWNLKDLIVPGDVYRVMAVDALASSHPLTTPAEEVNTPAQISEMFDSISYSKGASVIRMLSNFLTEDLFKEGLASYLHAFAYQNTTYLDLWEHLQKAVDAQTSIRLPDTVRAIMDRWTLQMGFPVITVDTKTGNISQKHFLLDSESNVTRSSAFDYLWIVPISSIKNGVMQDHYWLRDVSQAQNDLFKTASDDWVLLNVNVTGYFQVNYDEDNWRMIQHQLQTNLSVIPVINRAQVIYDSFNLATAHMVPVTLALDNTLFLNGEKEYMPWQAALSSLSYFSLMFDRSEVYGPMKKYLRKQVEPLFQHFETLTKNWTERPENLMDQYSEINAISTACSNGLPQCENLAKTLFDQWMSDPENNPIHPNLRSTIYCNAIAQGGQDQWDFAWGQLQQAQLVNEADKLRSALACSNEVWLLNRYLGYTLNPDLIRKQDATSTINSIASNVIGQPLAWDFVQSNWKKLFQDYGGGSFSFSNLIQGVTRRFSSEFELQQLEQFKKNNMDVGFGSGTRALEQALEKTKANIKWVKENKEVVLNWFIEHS
As to the kind of experiment: Inhibition of porcine kidney APN using L-leucine-p-nitroanilide as substrate after 30 mins by Dixon plot analysis.

For twelve molecules, Ki results are on record in ChEMBL document CHEMBL1821575, “A novel amino-benzosuberone derivative is a picomolar inhibitor of mammalian aminopeptidase N/CD13” (Bioorg Med Chem, 2011).

The structures appear in SMILES notation. Bounds are passed on as bounds.

Chain of Bacterial leucyl aminopeptidase (Q01693 whole entry): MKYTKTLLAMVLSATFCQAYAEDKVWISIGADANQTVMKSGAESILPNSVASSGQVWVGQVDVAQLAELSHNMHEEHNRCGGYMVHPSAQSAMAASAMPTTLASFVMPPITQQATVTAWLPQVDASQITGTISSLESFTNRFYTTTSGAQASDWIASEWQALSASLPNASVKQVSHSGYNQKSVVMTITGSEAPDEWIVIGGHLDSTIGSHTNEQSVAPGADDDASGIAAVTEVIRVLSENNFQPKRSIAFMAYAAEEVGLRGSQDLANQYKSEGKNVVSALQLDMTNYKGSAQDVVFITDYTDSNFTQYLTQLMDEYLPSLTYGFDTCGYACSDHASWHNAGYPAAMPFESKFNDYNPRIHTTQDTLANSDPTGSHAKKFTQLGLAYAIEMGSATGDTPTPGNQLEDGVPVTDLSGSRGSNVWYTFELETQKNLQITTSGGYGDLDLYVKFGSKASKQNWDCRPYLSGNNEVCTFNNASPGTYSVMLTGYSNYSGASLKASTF

By Ki is commonly meant the equilibrium dissociation constant of an inhibitor or competing ligand from its target. A high value points to lower affinity. For the molecule `NC1CCc2cccc(Br)c2CC1=O` (racemic), the Ki is 213 µM in experiment [1] and more than 100 µM in experiment [2].
On to `NC1CCc2ccc3ccccc3c2CC1=O` (racemic), for which the Ki in experiment [3] is 0.1 µM; in experiment [1], more than 100 µM; in experiment [2], more than 100 µM.
In the case of `NC1CCc2c(Br)ccc(-c3ccccc3)c2CC1=O` (racemic), the values for the Ki in experiment [1] and in experiment [2] were 39 µM and 70 µM, respectively.
For `NC1CCc2c(cccc2-c2ccccc2)CC1=O` (racemic), in that order: more than 100 µM and more than 100 µM.
For `NC1CCc2c(Cl)cccc2CC1=O` (racemic), in that order: more than 100 µM and more than 100 µM.
As to `NC1CCc2ccccc2CC1=O` (racemic), the Ki in experiment [1] was 900 µM; in experiment [2], more than 100 µM.
For `NC1CCc2c(Br)cccc2CC1=O` (racemic), in that order: more than 100 µM and more than 100 µM.
For `NC1CCc2cccc(-c3ccccc3)c2CC1=O` (racemic), in that order: 28 µM and more than 100 µM.
As to `NC1CCc2c(-c3ccccc3)ccc(Br)c2CC1=O` (racemic), the Ki is 0.07 µM in experiment [3], more than 100 µM in experiment [1] and more than 100 µM in experiment [2].
In the case of `NC1CCc2c(Br)ccc(Br)c2CC1=O` (racemic), the Ki is 0.006 µM in experiment [3] and more than 100 µM in experiment [2].
Consider `NC1CCc2c(ccc3ccccc23)CC1=O` (racemic), for which the values for the Ki in experiment [3], in experiment [1] and in experiment [2] were 0.04 µM, more than 100 µM and more than 100 µM, respectively.
Regarding `NC1CCc2c(-c3ccccc3)ccc(-c3ccccc3)c2CC1=O` (racemic), the inhibition constant (Ki) was 0.04 µM in experiment [3], more than 100 µM in experiment [1] and 50 µM in experiment [2].
